These results are taken from ChEMBL document CHEMBL1250450, “Well-defined regions of the Plasmodium falciparum reticulocyte binding protein homologue 4 mediate interaction with red blood cell membrane” (J Med Chem, 2010).

Residues, ends and D or L forms follow the SMILES beside them.

The species named for the assay is Homo sapiens. In words: Binding affinity to RBC membrane receptor in human RBC assessed as specific binding activity measured as ratio of specifically bound peptide/added peptide by gamma counter. A digest of the protocol: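 1 × 10^8 healthy-donor RBCs incubated in triplicate with four rising concentrations of 125I-peptide (0-560 nM), with or without unlabeled peptide, then washed in HBS (pH 7.4) and gamma-counted. Specific binding (total minus nonspecific) plotted against added peptide; the slope is the specific binding activity. The HABP cutoff is ≥2%.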
In the case of `CC[C@H](C)[C@H](NC(=O)[C@@H](NC(=O)[C@H](CCCNC(=N)N)NC(=O)[C@H](CCC(N)=O)NC(=O)[C@H](CO)NC(=O)[C@@H](NC(=O)[C@H](CC(N)=O)NC(=O)[C@@H](NC(=O)[C@@H](NC(=O)[C@@H](N)CCCCN)[C@@H](C)O)[C@@H](C)CC)[C@H](C)O)[C@@H](C)O)C(=O)N[C@@H](CC(=O)O)C(=O)N[C@@H](CC(=O)O)C(=O)N[C@@H](CO)C(=O)N[C@@H](CC(N)=O)C(=O)N[C@@H](CCSC)C(=O)N[C@@H](CC(=O)O)C(=O)N[C@@H](CCCNC(=N)N)C(=O)N[C@@H](CC(N)=O)C(=O)N[C@@H](CC(N)=O)C(=O)N[C@@H](CCCNC(=N)N)C(=O)N[C@@H](Cc1ccc(O)cc1)C(=O)O`, the Activity is under 2%.
Under `CC[C@H](C)[C@H](NC(=O)[C@H](CC(N)=O)NC(=O)[C@H](CCCCN)NC(=O)[C@H](CCC(=O)O)NC(=O)[C@H](CC(N)=O)NC(=O)[C@@H](NC(=O)[C@H](Cc1cnc[nH]1)NC(=O)[C@H](CCC(=O)O)NC(=O)[C@H](CC(N)=O)NC(=O)[C@H](CC(N)=O)NC(=O)[C@@H](NC(=O)[C@H](CC(N)=O)NC(=O)[C@H](CC(N)=O)NC(=O)[C@H](CCC(=O)O)NC(=O)[C@H](CC(N)=O)NC(=O)[C@@H](NC(=O)[C@H](Cc1cnc[nH]1)NC(=O)[C@H](CCC(=O)O)NC(=O)[C@H](CC(N)=O)NC(=O)[C@@H](N)CC(N)=O)[C@H](C)O)[C@@H](C)CC)[C@H](C)O)C(=O)N[C@@H](Cc1ccc(O)cc1)C(=O)O` stands under 2%; under `CC[C@H](C)[C@H](NC(=O)[C@H](CCC(N)=O)NC(=O)[C@H](CCC(N)=O)NC(=O)[C@H](CO)NC(=O)[C@H](Cc1ccc(O)cc1)NC(=O)[C@H](CC(N)=O)NC(=O)[C@@H](NC(=O)[C@H](CC(N)=O)NC(=O)[C@H](Cc1cnc[nH]1)NC(=O)[C@@H](NC(=O)[C@H](Cc1ccccc1)NC(=O)[C@@H](NC(=O)[C@H](CC(=O)O)NC(=O)[C@@H](N)CO)C(C)C)[C@H](C)O)[C@@H](C)CC)C(=O)N[C@@H](CC(C)C)C(=O)N[C@@H](CC(N)=O)C(=O)N[C@@H](Cc1ccc(O)cc1)C(=O)N[C@@H](CO)C(=O)N[C@@H](CCC(N)=O)C(=O)N[C@@H](C)C(=O)O`, under 2%.
As to `CC[C@H](C)[C@H](NC(=O)[C@H](Cc1ccc(O)cc1)NC(=O)[C@H](CCC(=O)O)NC(=O)[C@H](Cc1ccc(O)cc1)NC(=O)[C@H](CCC(=O)O)NC(=O)[C@H](CCCCN)NC(=O)[C@H](C)NC(=O)[C@H](C)NC(=O)[C@H](CC(N)=O)NC(=O)[C@@H](NC(=O)[C@H](C)NC(=O)[C@H](CC(N)=O)NC(=O)[C@H](CC(N)=O)NC(=O)[C@H](CO)NC(=O)[C@H](CC(N)=O)NC(=O)[C@H](NC(=O)[C@@H](N)Cc1ccccc1)[C@@H](C)CC)C(C)C)C(=O)N[C@H](C(=O)N[C@@H](CCCCN)C(=O)N[C@@H](Cc1ccc(O)cc1)C(=O)O)[C@@H](C)CC`, the Activity is under 2%.
Regarding `CC[C@H](C)[C@H](NC(=O)[C@H](Cc1ccccc1)NC(=O)[C@H](Cc1ccccc1)NC(=O)[C@H](Cc1ccccc1)NC(=O)[C@H](C)NC(=O)[C@@H](NC(=O)[C@H](CO)NC(=O)[C@H](CO)NC(=O)[C@@H](N)CS)[C@H](C)O)C(=O)N[C@@H](CCCCN)C(=O)N[C@@H](CC(N)=O)C(=O)N[C@@H](CO)C(=O)N[C@@H](CC(N)=O)C(=O)N[C@@H](CCC(=O)O)C(=O)N1CCC[C@H]1C(=O)N[C@@H](Cc1cnc[nH]1)C(=O)N[C@@H](Cc1cnc[nH]1)C(=O)N[C@H](C(=O)N[C@@H](Cc1ccccc1)C(=O)N[C@@H](CC(N)=O)C(=O)N[C@@H](Cc1ccc(O)cc1)C(=O)O)[C@@H](C)CC`, the Activity was under 2%.
With `CC[C@H](C)[C@H](NC(=O)[C@H](Cc1ccc(O)cc1)NC(=O)[C@H](CCC(=O)O)NC(=O)[C@H](CC(N)=O)NC(=O)[C@@H](NC(=O)[C@H](CCCCN)NC(=O)[C@@H](N)CCCCN)C(C)C)C(=O)N[C@@H](CC(N)=O)C(=O)N[C@@H](CC(N)=O)C(=O)N[C@@H](CO)C(=O)N[C@@H](CC(=O)O)C(=O)N[C@@H](CS)C(=O)N[C@@H](Cc1cnc[nH]1)C(=O)N[C@@H](CC(C)C)C(=O)N[C@H](C(=O)N[C@@H](CS)C(=O)N[C@@H](CO)C(=O)N[C@@H](CCCCN)C(=O)N[C@@H](Cc1ccc(O)cc1)C(=O)N[C@@H](CCCCN)C(=O)O)[C@@H](C)O` (H-KKVNEYINNSDCHLTCSKYK-OH), the Activity was under 2%.
Under H-CIKQTYNNNKSIESLKLKIN-OH stands under 2%.
The result for H-DDNFIEYNILNADPDLRSHF-OH reads under 2%; that for H-DIENIIKQNEHTESYKNLDT-OH, under 2%; that for H-DYSLLKLSYNKNQDIYKNIQ-OH, under 2%.
As for H-EDEDENENEVENENEDFNDIY-OH, the Activity is under 2%.
Consider H-EKGKRGTSRNNNIHTNENNIY-OH, for which the Activity is under 2%.
The result for H-EKIGLRQMENRLKGKYEEIK-OH reads under 2%; that for H-ELIPITQQIQTKMYTTNNIE-OH, under 2%; that for H-FDQINQKYDDLTKNINQMND-OH, under 2%.
Under H-FMQNETFKKNIDDKIKEMNNY-OH stands under 2%.
The result for H-HIKQILINYIQECKPIQNIS-OH reads under 2%; that for H-HKINNYSHNIEDLINQLQHK-OH, under 2%.
H-IFQKEFSEADNAHSEEKEEY-OH: the Activity was under 2%.
H-IIKNITSIYYKINILNILII-OH: the Activity was under 2%.
Under H-INNLMIISFDKNKSSDLMLQY-OH stands under 2%; under H-IQERNQNNQIVKELKYNKQI-OH, under 2%; under H-IQHYQTKFNINTNTKQLQQL-OH, under 2%.
Under H-IQNHKNKQETKLNTTTIQELY-OH stands under 2%; under H-IRKIYDIETIYQNDLHNIEE-OH, under 2%; under H-ITLLVSRKQLIYIEYIYFIN-OH, under 2%.
The result for H-KANLQDRDIKYIVQNNDANN-OH reads under 2%.
Turning to H-KEIKKVLPQLYIPKNEQEYI-OH, the Activity was under 2%.
Under H-KIHTLEELKILTQEINDKNVY-OH stands under 2%; under H-KINNNLKDITHIVINDNNTLY-OH, under 2%; under H-KYNLPQERIIKNYNHNGINN-OH, under 2%.
On to H-LNIKDKDEKKRKNDNLINNY-OH, for which the Activity is under 2%.
Consider H-LPVYFDEVEDEVEDEVEDED-OH, for which the Activity is under 2%.
In the case of H-LQLLKDIKEIQTKQIDTKINY-OH, the Activity is under 2%.
The result for H-MLETTKEQILLLWNNKKISQY-OH reads over 2%.
Under H-NGQKLKTDIILNSFVQINSSY-OH stands under 2%; under H-NHVELYIKNFQKNKIQIHKN-OH, under 2%; under H-NISQNYNNHSLSFVHSINNH-OH, under 2%.
As for H-NLTNSTQEYINQIKAIPTNL-OH, the Activity is under 2%.
The result for H-NNEHANEKNIYNEHTNENNI-OH reads under 2%.
The result for H-NNLKDNIQININNIKSIIRNY-OH reads under 2%; that for H-NYEHPNNYQQKNDEKISLQH-OH, under 2%.
The result for H-PPNSPFRSYYDKNLNKDINE-OH reads under 2%; that for H-QEFNKKIQHFKEETQIMIWKY-OH, under 2%.
For the compound H-QENITTFENQYKDLIIKMNH-OH, the Activity was under 2%.
The result for H-QFYINEKNYNNNHDDHNDDH-OH reads under 2%; that for H-TCHSIQTLLNNLISSKIIFKY-OH, under 2%; that for H-TFNMYYNDIQQIKIKINQNE-OH, under 2%.
